For series [1] the following is noted: cited from earlier work.
The nature of series [2]: Phase solubility study of GRI with β-CD, NS2 and NS3. Type of series: physicochemical. The following applies: distilled water.
Another series is described as follows: In-vitro release study. Type of series: physicochemical.
A short description of a further series: In-vivo bioavailability. Also noted: species or system rats. The following applies: male, albino, rat, plasma, po, 15 mg/kg. In short, it runs like this: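 Fasted male albino rats (300±25 g), 7 per group, single oral 15 mg/kg as 1 ml aqueous suspension by feeding tube with 10 ml water. Orbital sinus blood into heparin at 0–48 h; plasma stored at -80 °C. Acetonitrile protein precipitation, propranolol internal standard, LC-MS/MS over 10–6000 ng/mL. Non-compartmental parameters per rat; AUC0-48 by log-linear trapezoidal rule, kel from terminal slope, t1/2 = 0.693/kel.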

Consider two compounds from publication PMC7078523 (Saudi Pharmaceutical Journal : SPJ, 2020).

In brackets after ≈: the same amount, converted by molar mass.

Broadly, the solubility is the dissolved amount per volume that the medium holds. The AUC(0-t) is the area under the concentration-time curve up to a stated or last time point. What is called Cmax is the highest concentration seen after dosing. In general, Tmax refers to the time at which the peak concentration occurs. The half-life is the time needed for the level to fall by half in the phase considered. Low values mean rapid decline, high ones slow decline.

For `CCC(C)n1ncn(-c2ccc(N3CCN(c4ccc(OCC5COC(Cn6cncn6)(c6ccc(Cl)cc6Cl)O5)cc4)CC3)cc2)c1=O` (stereo not shown) [itraconazole], the Aqueous solubility entry in series [1] (physiological pH, ref Swaminathan et al., 2007) was “about 1 ng mL^−1”.

Regarding `COC1=CC(=O)C[C@@H](C)[C@]12Oc1c(Cl)c(OC)cc(OC)c1C2=O` [GRI, Griseofulvin], in series [2], the solubility was about 35 µM (≈ 12.3 µg/mL). In addition, the “GRI cumulative percent released/dissolved after 2 hrs” value in “In-vitro release study” (0.1 N HCl (pH 1.2), 37 °C, 50 rpm) amounted to 21.81 ± 0.07%. For the same compound, the “GRI cumulative percent released/dissolved after 7 h” value in “In-vitro release study” (2 h 0.1 N HCl then 5 hrs phosphate buffer pH 7.4) turned out to be 27.43 ± 0.32%. Moreover, the “Dissolution efficiency (%D.E.)” value in the series “In-vitro release study” (after 7 hrs) is recorded as 23.87%. Also, the “Best fitted release kinetics model” value in “In-vitro release study” (highest correlation coefficient (R^2)) is on record as “Higuchi release kinetics model”. In “In-vivo bioavailability”, the AUC(0-t) was determined as 22500 ng·h/mL, the highest level (Cmax) was 1810 ng/mL, the time to peak (Tmax) turned out to be 2 h and the half-life was 20 h. The same compound had a k el in the series “In-vivo bioavailability” of 1.03e-05 s⁻¹. Further, the “Biopharmaceutics Classification System (BCS) class” value in series [1] (ref Amidon et al., 1995) is on record as “class II”. Further, the “log P (octanol/water)” value in series [1] (ref Arida et al., 2007) was 2.15.
